IC50 and Activity data for one compound are collected here from ChEMBL document CHEMBL5108039, “Piperazine tethered bergenin heterocyclic hybrids: design, synthesis, anticancer activity, and molecular docking studies” (RSC Med Chem, 2022).

What is called IC50 is the point on the concentration scale where inhibition reaches its midpoint.

One data set concerns HCT-15. The data set can be described thus: Cytotoxicity against human HCT-15 cells assessed as cell growth inhibition. It is filed as functional, cell-based. In outline:
(§1)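 Compounds were dissolved in sterile DMSO as 10 mg ml−1 stocks and tested for in vitro growth inhibition of human cancer cell lines. Doxorubicin was the standard drug and DMSO (0.01%) the vehicle control. IC50 values are reported as means.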

Data set [1] has as its system CAL-27. Briefly: Cytotoxicity against human CAL-27 cells assessed as cell growth inhibition. It counts as functional, cell-based. In outline:
as §1

Data set [2] deals with SCC-9. Briefly: Cytotoxicity against human SCC-9 cells assessed as cell growth inhibition. It counts as functional, cell-based. In outline:
as §1

Another data set has as its system A549. Briefly: Cytotoxicity against human A549 cells assessed as cell growth inhibition. It is filed as functional, cell-based. In outline: (§2)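 Compounds were dissolved in sterile DMSO as 10 mg ml−1 stocks and tested in vitro for cytotoxicity in a cell-line panel, with DMSO (0.01%) as vehicle control and doxorubicin as standard. Mean IC50 values were reported, and the normal lung epithelial cells were tested up to 100 μM.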

The nature of data set [3]: Cytotoxicity against human BEAS-2B cells assessed as cell growth inhibition. It is filed as toxicity, cell-based. In outline:
as §2

For data set [4], the system named is CAL-27. Briefly: Cell cycle arrest in human CAL-27 cells assessed as accumulation at G0/G1 phase at 0.5 uM incubated for 24 hrs by flow cytometry (reference value: 77.6 %). It counts as functional. A general note: Flow cytometry measures light scatter and fluorescence of single cells or particles in a stream.
The subject of data set [5] is CAL-27. The data set can be described thus: Cell cycle arrest in human CAL-27 cells assessed as accumulation at S phase at 0.5 uM incubated for 24 hrs by flow cytometry (reference value: 3.6 %). It is filed as functional.
The subject of data set [6] is CAL-27. Briefly: Cell cycle arrest in human CAL-27 cells assessed as accumulation at G2/M phase at 0.5 uM incubated for 24 hrs by flow cytometry (reference value: 11.9 %). It is filed as functional.
Data set [7] relates to SCC-9. The data set can be described thus: Cell cycle arrest in human SCC-9 cells assessed as accumulation at G0/G1 phase at 0.5 uM incubated for 24 hrs by flow cytometry (reference value: 70.8 %). It is filed as functional.
The test system of data set [8] is SCC-9. The data set can be described thus: Cell cycle arrest in human SCC-9 cells assessed as accumulation at S phase at 0.5 uM incubated for 24 hrs by flow cytometry (reference value: 14.4 %). It is filed as functional.
Data set [9] has as its system SCC-9. The data set can be described thus: Cell cycle arrest in human SCC-9 cells assessed as accumulation at G2/M phase at 0.5 uM incubated for 24 hrs by flow cytometry (reference value: 14.2 %). It is filed as functional.
For data set [10], the system named is CAL-27. The data set can be described thus: Induction of apoptosis in human CAL-27 cells assessed as live cells at 0.5 uM incubated for 24 hrs by Annexin V-FITC/PI staining based flow cytometric analysis (reference value: 99.8 %). It counts as functional. In outline: (§3)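 CAL27 cells were treated with vehicle, doxorubicin or test compounds at 10–63 μM, and apoptosis was assessed by annexin V–FITC/PI staining with flow cytometry. Cells were scored as live, early apoptotic, late apoptotic or necrotic. The vehicle was DMSO (0.01%).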

Data set [11] has as its system CAL-27. The data set can be described thus: Induction of apoptosis in human CAL-27 cells assessed as early apoptotic cells at 0.5 uM incubated for 24 hrs by Annexin V-FITC/PI staining based flow cytometric analysis (reference value: 0.1 %). It is filed as functional. In outline:
as §3

Data set [12] concerns CAL-27. Briefly: Induction of apoptosis in human CAL-27 cells assessed as late apoptotic cells at 0.5 uM incubated for 24 hrs by Annexin V-FITC/PI staining based flow cytometric analysis (reference value: 0.1 %). It counts as functional. In outline: as §3
Data set [13] has as its system CAL-27. The data set can be described thus: Induction of apoptosis in human CAL-27 cells assessed as necrotic cells at 0.5 uM incubated for 24 hrs by Annexin V-FITC/PI staining based flow cytometric analysis (reference value: 0.0 %). It counts as functional. In outline: as §3
Data set [14] has as its system SCC-9. The data set can be described thus: Induction of apoptosis in human SCC-9 cells assessed as live cells at 0.5 uM incubated for 24 hrs by Annexin V-FITC/PI staining based flow cytometric analysis (reference value: 95.7 %). It is filed as functional.
For data set [15], the system named is SCC-9. Briefly: Induction of apoptosis in human SCC-9 cells assessed as early apoptotic cells at 0.5 uM incubated for 24 hrs by Annexin V-FITC/PI staining based flow cytometric analysis (reference value: 2.8 %). It is filed as functional.
The subject of data set [16] is SCC-9. The data set can be described thus: Induction of apoptosis in human SCC-9 cells assessed as late apoptotic cells at 0.5 uM incubated for 24 hrs by Annexin V-FITC/PI staining based flow cytometric analysis (reference value: 1.4 %). It counts as functional.
In data set [17] the test system is SCC-9. The data set can be described thus: Induction of apoptosis in human SCC-9 cells assessed as necrotic cells at 0.5 uM incubated for 24 hrs by Annexin V-FITC/PI staining based flow cytometric analysis (reference value: 0.1 %). It counts as functional.

For the compound `COc1cccc2c1C(=O)c1c(O)c3c(c(O)c1C2=O)C[C@@](O)(C(=O)CO)C[C@@H]3O[C@H]1C[C@H](N)[C@H](O)[C@H](C)O1` [DOXORUBICIN], the half-inhibitory concentration (IC50) was 800 nM in the data set on HCT-15; 400 nM with CAL-27 [1]; 390 nM in the data set on SCC-9 [2]; 800 nM with A549; 800 nM in data set [3]. Besides, the Activity in the data set on CAL-27 [4] is 59.7%; in the data set on CAL-27 [5] it was 4.2%; in the data set on CAL-27 [6], 34.3%; with SCC-9 [7] it was 29%; in the data set on SCC-9 [8] it was 16.31%; with SCC-9 [9], 55.6%. Further, the Activity in the data set on CAL-27 [10] is given as 16%; in the data set on CAL-27 [11], 0.7%; with CAL-27 [12], 58.9%; in the data set on CAL-27 [13] it was 24.4%; in the data set with SCC-9 [14], 7.1%; in the data set on SCC-9 [15], 0.3%. Also, the Activity stood at 41% in the data set with SCC-9 [16] and 51.5% in the data set on SCC-9 [17].
